Assay results from paper PMC3162318 (Journal of biomolecular screening, 2011).

Each molecule was assayed against T1, TRβ-SRC2-2 interaction (hTRβ LBD, SRC2-2 fluorescein peptide) (Homo sapiens, UniProt P10828) (assay: not given). Conditions: confirmation, independent samples, fluorescein fluoroprobe.
T1 sequence (P10828 209-461): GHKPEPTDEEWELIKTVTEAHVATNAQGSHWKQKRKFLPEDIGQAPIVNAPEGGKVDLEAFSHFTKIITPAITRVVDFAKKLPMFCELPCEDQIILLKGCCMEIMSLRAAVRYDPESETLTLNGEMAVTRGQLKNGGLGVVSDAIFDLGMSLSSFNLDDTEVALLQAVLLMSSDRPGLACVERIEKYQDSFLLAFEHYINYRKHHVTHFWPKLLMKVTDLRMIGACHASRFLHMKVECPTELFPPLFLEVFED
Assay type: binding
Outline: (§1)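 Talon-purified TRβ (eluted with T3), 0.6 uM, with 20 nM SRC2-2 peptide carrying an N-terminal Texas Red or fluorescein label, in pH 7.4 Tris buffer with 1 µM T3 and 4% DMSO. Test compound was given as 10 three-fold dilutions, top 130 µM, then incubated 3 h at ambient temperature. Polarization was read at 555/632 nm (Texas Red) or 480/535 nm (fluorescein). mP was normalized to DMSO wells with and without TRβ, and concentration-response curves were fitted.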
For `CN1CC[C@@]2(C)c3cc(O)ccc3N(C)[C@H]2O1` [geneseroline], the IC50 was greater than 30 µM.

The molecules below were run against T2, TRβ-SRC2-2 interaction (hTRβ LBD, SRC2-2 Texas Red peptide) (Homo sapiens, UniProt P10828) (assay: not given). Conditions: confirmation, independent samples, Texas Red fluoroprobe.
T2 sequence (P10828 209-461): T1 sequence (P10828 209-461)
Assay type: binding
Outline: as §1
`CN1CC[C@@]2(C)c3cc(O)ccc3N(C)[C@H]2O1` [geneseroline] showed an IC50 greater than 30 µM.

Each molecule was assayed against T2, TRβ-SRC2-2 interaction (hTRβ LBD, SRC2-2 Texas Red peptide) (assay: TRβ-SRC2-2 fluorescence polarization qHTS). Conditions: six concentrations up to 92 μM; FP inhibition.
Assay type: binding
With `O=C(COC(=O)c1ccncc1)NC(=O)C1CCCCC1` [MLS000565662-01] the “activity in the qHTS (active/inactive)” value was “loss of the activity”.
`CS(=O)(=O)c1ccc(C(=O)OCc2nnc(-c3ccccc3)o2)cc1[N+](=O)[O-]` [MLS001010708-01] was tested, and the “activity in the qHTS (active/inactive)” value was “inactive”.
In the case of `COc1cc(C(=O)OCC(=O)NC(=O)C2CCCCC2)ccc1OC(F)F` [MLS000517502-01], the “activity in the qHTS (active/inactive)” value is reported as “loss of the activity”.
With `O=C(COC(=O)c1ccc(Cl)cc1O)NC(=O)C1CCCCC1` [MLS000776485-01] the “activity in the qHTS (active/inactive)” value was “loss of the activity”.
`CS(=O)(=O)c1ccc(C(=O)OCC(=O)NC23CC4CC(CC(C4)C2)C3)cc1[N+](=O)[O-]` [MLS000389544-01] was tested, and the “activity in the qHTS (active/inactive)” value was “active”.
`CC(CCc1ccccc1)NC(=O)COC(=O)c1ccc(S(C)(=O)=O)c([N+](=O)[O-])c1` (stereo not shown) [MLS001003365-01] was tested, and the “activity in the qHTS (active/inactive)” value was “active”.
For `CC(=O)c1cccc(NC(=O)COC(=O)c2ccc(S(C)(=O)=O)c([N+](=O)[O-])c2)c1` [MLS000517219-01], the “activity in the qHTS (active/inactive)” value was “inactive”.
`Cc1ccccc1NC(=O)COC(=O)c1ccc(S(C)(=O)=O)c([N+](=O)[O-])c1` [MLS001017631-01] was tested, and the “activity in the qHTS (active/inactive)” value was “inactive”.
With `CS(=O)(=O)c1ccc(C(=O)OCC(=O)NC(=O)C2CCCCC2)cc1[N+](=O)[O-]` [MLS000517530-01] the “activity in the qHTS (active/inactive)” value was “active”.
In the case of `CS(=O)(=O)c1ccc(C(=O)OCc2nnc(-c3ccc(Cl)cc3)o2)cc1[N+](=O)[O-]` [MLS001003284-01], the “activity in the qHTS (active/inactive)” value is reported as “inactive”.
For `CS(=O)(=O)c1ccc(C(=O)OCC(=O)NC2CCS(=O)(=O)C2)cc1[N+](=O)[O-]` (stereo not shown) [MLS000336487-01], the “activity in the qHTS (active/inactive)” value was “inactive”.
